Test results taken from paper PMC4371170 (Learning & Memory, 2015).

Key:
[1] = system: global histone H3 acetylation; assay: Immunocytochemistry of global histone H3 acetylation in BLA and dentate gyrus; format: in vivo, mice; conditions: 10 mg/kg IP, 1 h after administration, qualitative
Summary of the method: (§1)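 Mice received vehicle or test compound at 10 mg/kg IP (n = 2/group). They were perfused 1 h after dosing and brain tissue was processed for immunocytochemistry. Global acetyl-H3 or acetyl-H4 immunofluorescence was imaged with DAPI counterstain in the basolateral amygdala and hippocampal dentate gyrus. Assessment was qualitative, from photomicrographs of colocalization.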

C57BL/6J mice [2] = format: in vivo; conditions: 10 mg/kg IP after extinction training
Summary of the method: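 Adult male C57BL/6J mice, 8–12 wk, group-housed 1 wk at 24°C on a 12-h light–dark cycle with food and water ad libitum, tested in the light phase. At 48 h after fear conditioning, three CS trials in a novel Context B (Plexiglas over shock bars, red light, 1% ammonium hydroxide) were averaged to assign groups (n = 12/group) matched for freezing. Extinction training followed 24 h later. Retention tests of 15 CS trials were run 24 and 48 h later, with freezing to the CS scored automatically.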

C57BL/6J mice [3] = assay: Open-field test; format: in vivo; conditions: 10 mg/kg IP
[4] = system: other HDACs besides HDAC1, HDAC2, HDAC3, and HDAC10; assay: HDAC inhibitory potency against all 11 HDAC enzymes, remaining enzymes; format: biochemical; conditions: serial dilution starting at 20 μM
[5] = system: global histone H4 acetylation; assay: Immunocytochemistry of global histone H4 acetylation in BLA and dentate gyrus; format: in vivo, mice; conditions: 10 mg/kg IP, 1 h after administration, qualitative
Summary of the method: as §1

C57BL/6J mice [6] = assay: Extinction retention tests after drug without extinction training; format: in vivo; conditions: 10 mg/kg IP without extinction training
lysine 8 on H4 = conditions: site regulated by HDAC3; ref Malvaez et al. 2013; cited from earlier work
[7] = 10 mg/kg IP, mouse
HAT activity = conditions: ref Nair et al. 2001; cited from earlier work

Structure (SMILES)	global acetylation of histone H3 in the BLA ([1]; compared with vehicle)	global acetylation of histone H3 in the dentate gyrus [1]	effect on consolidation of cued fear extinction (C57BL/6J mice [2])	effect of drug on time spent in the center (C57BL/6J mice [3]; F(2,23) = 0.22, NS)	effect of drug on distance traveled (C57BL/6J mice [3]; F(2,23) = 1.06, NS)	inhibition of any other HDACs [4]	global H4 acetylation in the BLA [5]	global acetylation of histone H4 in the dentate gyrus [5]	nonspecific effect on extinction retention (C57BL/6J mice [6])	acetylation of lysine 8 on H4 (lysine 8 on H4)	brain penetrance compared with RGFP963 [7]	crossing of the blood brain barrier [7]	time of maximum brain concentration post-drug administration [7] [min]	effect on HAT activity (HAT activity)
Nc1cc(F)ccc1NC(=O)/C=C/c1cnn(C/C=C/c2ccccc2)c1 [RGFP966]	seems to increase	seem to decrease	no effect	No significant effect	No significant effect	did not inhibit	Neither RGFP966 nor RGFP963 appear to alter	seem to decrease	does not nonspecifically enhance extinction retention	enhance acetylation	lower brain penetrance	able to cross the blood brain barrier	15	
CC(/C=C/C(=O)NO)=C\[C@@H](C)C(=O)c1ccc(N(C)C)cc1 [trichostatin A]														inhibition of HAT activity
